Laboratory results reported in article PMC8429223 (Biomedicine & pharmacotherapy = Biomedecine & …, 2021).

Experiments:
breast CSCs = conditions: cited from earlier work
primary ALL-5 cells = assay: MTT cell viability assay, primary ALL-5; assay type: cell-based; conditions: Homo sapiens, ALL5, 120 h, read-out: ALL-5 IC50
Method in brief: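 Primary ALL-5 cells (patient bone-marrow-derived) were kept in supplemented IMDM at 1–3 x 10⁶ cells ml⁻¹ and plated at 10⁵ cells/well. They were treated 120 h with a test compound series or 0.1% DMSO. MTT (5 mg ml⁻¹) was added for 24 h at 37°C, then 10% SDS in 0.01 M HCl for a further 24 h; absorbance 540 nm. IC50 by non-linear regression; mean ± SD (n = 4).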

[1] = test system: Bak and LC3-II in MDA-MB-231 cells; assay: Immunoblot analysis, cell monolayer; assay type: cell-based, human
Method in brief: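 Monolayers of MDA-MB-231 (2.2 x 10⁶ cells/100 mm dish) were treated 24 or 48 h with test compound or 0.1% DMSO, ± 100 μM Z-VAD-FMK. Cells were trypsin-harvested, snap-frozen and lysed in 25 mM HEPES pH 7.5, 300 mM NaCl, 0.1% Triton X-100 with protease/phosphatase inhibitors. Blots were blocked in 5% milk/TBS-T 1 h at RT, then probed overnight at 4°C: Bak and LC3B 1:1000, GAPDH 1:10000 loading control; HRP anti-rabbit 1:5000. Band intensities were normalised to GAPDH as fold of control; mean ± SD (n=3).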

MDA-MB-231 cells [2] = assay: Cell cycle / sub-G1 DNA analysis by flow cytometry; assay type: cell-based, human; conditions: 30 μM SAL, 24 h (20 μM not significant)
[3] = test system: EMT marker mRNA in MDA-MB-231 cells; assay: qRT-PCR analysis of EMT markers; assay type: cell-based, human; conditions: ½ IC50, 24 h, vs untreated controls
Method in brief: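 MDA-MB-231 cells (0.7–2.2 x 10⁶ per 100 mm dish) were exposed 24 h to test compound or 0.1% v/v DMSO vehicle. Cells were trypsin-released and washed in PBS before RNA work. Transcript levels were measured by qRT-PCR and calculated relative to GAPDH by the ΔΔCt method; unpaired t test with Welch's correction.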

[4] = doses of 200–250 μg kg−1; cited from earlier work
MCF 10A cells = assay: MTT cell viability assay, MCF 10A; assay type: cell-based; conditions: Homo sapiens, 96 h, read-out: MCF 10A IC50
Method in brief: (§1)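 Cells were seeded in complete medium, MDA-MB-231 at 2 x 10³ and MCF 10A at 2 x 10⁴ cells/well. After 24 h they were exposed to test compound up to 10 μM, or 0.1% DMSO, for 72 h (MDA-MB-231) or 96 h (MCF 10A). MTT (5 mg ml⁻¹) was added for 4 h at 37°C, 5% CO₂, then formazan was dissolved in DMSO with 10 min shaking and read at 540 nm. IC50 by non-linear regression; mean ± SD (n = 4).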

[5] = test system: CD44+/CD24-/low cells of MDA-MB-231 organoids; assay: CD44/CD24 cell surface markers by flow cytometry, organoids; assay type: cell-based, human; conditions: 2.5 μM 1 or 0.5 μM 17, 48 h
Method in brief: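 MDA-MB-231 organoids were made from 20 μl droplets of 1:4 complete Mammocult:Matrigel holding 10⁴ cells each. Droplets were set 1 h at 37°C, grown static 4 days with half-medium feeds every other day, then shaken at 90 rpm. One dissected organoid per 1 ml Mammocult was treated 48 h (vehicle 0.1% DMSO), then dispersed in enzyme-free dissociation buffer with 0.2% NDA. Cells were stained with FITC-anti-CD24 (1:100) and PE-anti-CD44 (1:200) for 30 min in the dark, then PI/RNase. Viable PI-negative cells were gated against isotype control; mean ± SD (n=3).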

MDA-MB-231 cells [6] = assay: Colony formation assay; assay type: cell-based, human
Method in brief: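 MDA-MB-231 cells were seeded at 1.5 x 10⁵/well and left 48 h to attach. After medium change, cells were exposed to test compound or 0.1% DMSO for 6–72 h. They were then harvested and re-plated at 250 cells/well (n=6) in compound-free medium for 13 days. Staining was 0.5% crystal violet in methanol, 40 min at RT. Colonies of ≥25 cells were counted by hand and expressed as % of vehicle; one-way ANOVA.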

MDA-MB-231 cells [7] = assay: MTT cell viability assay, MDA-MB-231; assay type: cell-based, human; conditions: single agent, MDA-MB-231, MTT
Method in brief: as §1

Row | IC50 (MDA-MB-231 cells [7]) [µM] | SMILES | potency in reducing viability of breast CSCs relative to paclitaxel (breast CSCs) [times] | IC50 (primary ALL-5 cells) [µM] | LC3-II (14 kDa) expression vs. untreated control ([1]; 5 x IC50 (25 μM 1, 14 μM 2, 5 μM 17), 24 h) | Bak expression vs. control ([1]; 5 x IC50, 24 h and 48 h, monolayer) | sub-G1 DNA content (MDA-MB-231 cells [2]) | E-cadherin mRNA [3] | Snail-2 mRNA [3] | Vimentin mRNA [3] | tolerability in cancer patients [4] | IC50 (MCF 10A cells) [µM] | percentage of CD44+/CD24-/low cells [5] | inhibition of colony growth (MDA-MB-231 cells [6]; 48 h treatment at ½ IC50) [%] | inhibition of colony growth (MDA-MB-231 cells [6]; 72 h treatment at ½ IC50) [%]
1 | – | CC[C@@H](C(=O)[C@@H](C)[C@@H](O)[C@H](C)[C@@H]1O[C@@H]([C@@H](CC)C(=O)O)CC[C@@H]1C)[C@H]1O[C@]2(C=C[C@@H](O)[C@]3(CC[C@@](C)([C@H]4CC[C@](O)(CC)[C@H](C)O4)O3)O2)[C@H](C)C[C@@H]1C [SAL (1), salinomycin] | ~100 | 5.8 ± 1.7 | significant upregulation | very modest, but statistically significant, increase | statistically significant sub-G1 DNA content | downregulated | upregulated | upregulated | well tolerated | 0.1 ± 0.02 | modest, but significant reduction | 84 | 90
2 | 142 | O=C(NO)c1ccccc1 [benzhydroxamic acid] | – | – | – | – | – | – | – | – | – | – | – | – | –
